Bioassay records: PubChem, Johns Hopkins Ion Channel Center
MrgX1 agonist: agonists of human MrgX1 receptor, primary screen, HEK293 cells, Fluo-4 calcium flux; Mas-related G-protein coupled receptor member X1 (Homo sapiens), Q96LB2; Fluo-4 calcium fluorescence, agonist mode; stronger effect = higher value; B-score at 10 µM; 310,000 compounds, 0.44% hits; AID 588627, 2011;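 active = calcium response B-score plate-corrected fluorescence ratio at least 3 library SD, with starting fluorescence B-score inside 5 SD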
Target sequence (Q96LB2 whole entry, looked up): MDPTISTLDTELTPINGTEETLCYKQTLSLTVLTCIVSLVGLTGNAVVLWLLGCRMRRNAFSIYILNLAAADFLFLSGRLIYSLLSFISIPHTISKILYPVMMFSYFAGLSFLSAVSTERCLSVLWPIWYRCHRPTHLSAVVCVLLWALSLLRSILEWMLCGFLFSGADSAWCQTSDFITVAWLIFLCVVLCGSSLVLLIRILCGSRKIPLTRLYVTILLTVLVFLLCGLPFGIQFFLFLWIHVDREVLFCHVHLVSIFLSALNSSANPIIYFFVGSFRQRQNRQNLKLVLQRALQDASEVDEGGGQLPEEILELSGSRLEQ
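System – MrgX1-expressing HEK293 cells · Incubation – cells plated overnight, dye loaded 0.5 h 37 °C, 0.5 h room temperature · Technique – kinetic Fluo-4 NW fluorescence of intracellular calcium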
RGS4 act: RGS4 potentiators or activators, primary screen, cell-based, HEK293 M3R inducible RGS4, calcium flux. carbachol calcium flux Fluo4; stronger effect = lower value. B-score at 10 µM. 310,000 compounds, 0.92% hits;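 active = B-score of the integrated calcium signal more than 4 SD below the library mean, with starting fluorescence not abnormally high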;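 also: negative B-score means reduced calcium response which marks RGS4 activation or potentiation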
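test system = HEK293 cells with stable M3R and inducible RGS4 | schedule = recording 10 s baseline at 1 Hz, 100 s post-agonist | technique = Fluo4-AM (2 µM) calcium-flux fluorescence, kinetic read | measure = Agonist-evoked peak-minus-minimum fluorescence over baseline, integrated ratio, B score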
MrgX1 allo act: positive allosteric modulators of MrgX1, primary screen, HEK293 cells, Fluo-4 calcium flux | Mas-related G-protein coupled receptor member X1 (Homo sapiens), Q96LB2 | FDSS; stronger effect = higher value | B-score at 10 µM | 310,000 compounds, 0.63% hits;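 active = plate-corrected calcium response at least 3 library SD above typical, normal starting fluorescence, not activating the receptor alone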;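 also: compound read alongside a low EC10 to EC30 dose of BAM8-22 agonist; peak minus trough fluorescence over baseline measured at the second addition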
RGS4 block: RGS4 inhibitors, primary screen, cell-based, HEK293 M3R inducible RGS4, calcium flux; AID 463165, 2010; 310,000 compounds, 0.45% hits; B-score at 10 µM; Fluo-4 calcium flux; stronger effect = higher value; triggered by carbachol at its EC20;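 active = B-score, a plate-corrected calcium signal, over three deviations above library mean, with baseline fluorescence within five deviations of library mean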;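 also: RGS4 expression induced by doxycycline in cells with stable M3 receptor; B-score is computed from the integrated fluorescence ratio over baseline after carbachol; higher B-score means a larger calcium signal and so more RGS4 inhibition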
Target sequence (P49798 whole entry, looked up): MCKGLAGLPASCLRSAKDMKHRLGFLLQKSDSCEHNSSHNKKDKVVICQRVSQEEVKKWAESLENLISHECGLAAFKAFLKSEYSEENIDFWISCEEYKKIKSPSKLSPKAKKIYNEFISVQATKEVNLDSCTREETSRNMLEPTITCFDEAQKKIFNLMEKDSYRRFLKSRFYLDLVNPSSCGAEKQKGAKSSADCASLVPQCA
MrgX1 antag: antagonists of human MrgX1 receptor, primary screen, HEK293 cells, Fluo-4 calcium flux; Mas-related G-protein coupled receptor member X1 (Homo sapiens), Q96LB2; BAM8-22 antagonism; stronger effect = lower value; B-score at 10 µM; 310,000 compounds, 1.3% hits; AID 588676, 2011;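 active = calcium-response B-score plate-corrected more than 3 library SD below zero, starting fluorescence within 5 deviations, no agonist response on first addition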;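 also: peak minus trough fluorescence over baseline after final BAM8-22 challenge near maximal dose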
RGS4 block valid: enhanced carbachol calcium response, M3R/RGS4 cells, RGS4 inhibitor project, cell-based, validation screen, HEK293 M3R/RGS4, calcium flux; carbachol calcium Fluo-4 fluorescence; carbachol added at its EC20; 0 = buffer wells, 100 = carbachol control; 1,700 compounds, 65% hits; AID 492999, 2010; shares compounds with RGS4 block; calcium response, % at 10 µM;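 active = duplicate-averaged calcium response above the buffer-only control mean plus 5 SD of those controls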;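 also: integrated fluorescence ratio F max minus min over baseline F0; higher response in RGS4-induced cells means RGS4 inhibition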
RGS4 uninduced: carbachol calcium response in non-induced M3R cells, confirmation, counter-screen for RGS4 inhibitor project, cell-based, HEK293 M3R. shares compounds with RGS4 block. carbachol calcium Fluo-4; submaximal (EC20) carbachol stimulus; buffer wells 0%, carbachol control wells 100%. activity (percent), % at 10 µM. 1,900 compounds, 20% hits. AID 493000, 2010; call rule not given here;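 also: RGS4 induction absent so cells express M3R without RGS4; higher means more calcium signal and flags a non-specific hit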
RGS4 inh ctr2: second counter-screen for RGS4 inhibitors: non-induced cells without carbachol; shares compounds with RGS4 block; HEK293 M3R/RGS4 non-induced, Fluo-4 calcium, no carbachol; normalised: buffer wells 0%, carbachol wells 100%; calcium response (agonist-mode artifact), % at 10 µM; 1,900 compounds, 22% hits;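 active = duplicate-averaged calcium rise in uninduced cells above buffer wells' mean plus 5 SD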
Large screens that a line does not name were inactive (follow-up assays come after a bar, where shown). Sampled rows, rich in hits. Any-hit rate of the full collection: about 3.5%.

CCOC(=O)C1=NN(C(=O)Nc2cccc(C(F)(F)F)c2)C2C(=O)N(c3cccc(C(F)(F)F)c3)C(=O)C12 (configuration not stated)	none
CC(C)c1ccc2c(c1)C1Cc3ccccc3C1N2 (configuration not stated)	none
O=[N+]([O-])c1c(Nc2ccccn2)cc(Cl)c2nonc12	RGS4 block 10, MrgX1 antag -4.7 | RGS4 block valid 54% | RGS4 uninduced inactive | RGS4 inh ctr2 8.0%
C=CCSc1nc2ccccc2n1C(=O)/C=C/c1ccc(OC)c(OC)c1	none | RGS4 uninduced inactive | RGS4 inh ctr2 12%
Cc1cc(N)n2ncc(-c3ccc(Cl)cc3)c2n1	RGS4 block 5.1 | RGS4 block valid 17% | RGS4 uninduced inactive | RGS4 inh ctr2 inactive
COc1ccc(OC)c(CNC(=O)C2CCC(=O)N(CCCN3CCCC3=O)C2)c1 (configuration not stated)	none
CS(=O)(=O)n1nc(-c2ccc(Cl)cc2)nc1SCc1ccccc1	none
CCOC(=O)C(C)CC(C)C(=O)N1CCOCCOCCN(C(=O)C(C)CC(C)C(=O)OCC)CCOCC1 (configuration not stated)	none
CCc1cc2c(COC(=O)c3cccc(NS(C)(=O)=O)c3)cc(=O)oc2cc1O	none
CC(NC(=O)/C(C#N)=C/c1ccc(C(=O)O)cc1)c1ccccc1 (configuration not stated)	RGS4 block 12.8 | RGS4 block valid 44.0% | RGS4 uninduced 39.5% | RGS4 inh ctr2 inactive
CC(C)(C)c1ccc(Cn2nnc3c(=O)[nH]c(C4CCN(C(=O)Cc5cccs5)CC4)nc32)cc1	RGS4 block 5.4 | RGS4 block valid 27% | RGS4 uninduced inactive | RGS4 inh ctr2 inactive
COc1ccccc1C(=O)Nc1nnc(S(=O)(=O)N2CCN(c3ccc(F)cc3)CC2)s1	none
CCn1c(N2CCN(C(=S)NCCc3ccccc3)CC2)nc2ccccc21	none
Oc1ccc(-c2csc(Nc3ccccn3)n2)cc1	none | RGS4 block valid inactive | RGS4 uninduced inactive | RGS4 inh ctr2 inactive
Cc1ccc(NC(=O)NC2CC(=O)N(c3ccc4c(c3)OCCO4)C2)cc1F (configuration not stated)	none
N#Cc1c(-c2ccccc2Cl)noc1/C=C/Nc1ccc(C(=O)O)cc1	none | RGS4 uninduced inactive | RGS4 inh ctr2 inactive
O=C(/C=C/c1ccc(O)c(O)c1)c1ccccc1O	MrgX1 allo act 14, RGS4 block 13 | RGS4 block valid 25% | RGS4 uninduced 48% | RGS4 inh ctr2 inactive
COC(=O)c1c(C)oc2c1cc(NS(=O)(=O)c1ccc(C(=O)O)cc1)c1ccccc12	RGS4 block 5.6 | RGS4 block valid 16% | RGS4 uninduced inactive | RGS4 inh ctr2 inactive
COc1ccc2nc(CCN(C)C(=O)C3CCC(=O)N(Cc4cccc(F)c4)C3)[nH]c2c1 (configuration not stated)	none
CCOc1ccc(NS(=O)(=O)c2cc(NC(=O)c3cccc(C)c3)ccc2Cl)cc1	none
O=C(CN(c1ccccc1)S(=O)(=O)c1ccc(F)cc1)NC1CCCCCC1	none
O=C(COc1ccc([N+](=O)[O-])cc1)Nc1ccccc1C(=O)NC1CC1	none
Fc1ccccc1CN1CCCC(NC2CCC2)C1 (configuration not stated)	RGS4 block 6.9 | RGS4 block valid 8.0% | RGS4 uninduced inactive | RGS4 inh ctr2 inactive
Cc1cccc(C(=O)Nc2ccc3c(c2)ncn3C)c1	none
COc1ccc(NC2CCCN(C(=O)c3ccc4[nH]c(C)c(C)c4c3)C2)cc1 (configuration not stated)	none
O=C(c1ccc([N+](=O)[O-])cc1)N(Cc1ccc(Cl)cc1Cl)N1C(=O)CCCC1=O	none
CCOC(=O)C1CCN(C(c2cc3c(C)ccc(C)c3[nH]c2=O)c2nnnn2C2CCCCC2)CC1 (configuration not stated)	none | RGS4 block valid inactive | RGS4 uninduced inactive | RGS4 inh ctr2 inactive
NC(=O)c1ccc(NC(=O)CSc2nnc(-c3cccnc3)n2Cc2ccco2)cc1	none
O=c1c2ccccc2nc(-c2ccccc2Cl)n1O	none
Cc1ccc2occ(/C=N/NC(N)=S)c(=O)c2c1	RGS4 block 11 | RGS4 block valid 54% | RGS4 uninduced 66% | RGS4 inh ctr2 inactive
CC(=O)C1=NOC(CNc2ncc(C(F)(F)F)cc2Cl)C1 (configuration not stated)	none | RGS4 uninduced inactive | RGS4 inh ctr2 inactive
